Experimental data pooled from the literature.
Lines come from different studies, so protocols differ.
MINK1: Misshapen-like kinase 1 (MINK1, Homo sapiens, UniProt Q8N4C8)
SLK: STE20-like serine/threonine-protein kinase (SLK, Homo sapiens, UniProt Q9H2G2)
CD209: CD209 antigen (CD209, Homo sapiens, UniProt Q9NNX6)
SLC22A11: Solute carrier family 22 member 11 (SLC22A11, Homo sapiens, UniProt Q9NSA0)
OPRD1: Delta-type opioid receptor (OPRD1, Homo sapiens, UniProt P41143)

| Structure (SMILES) | target | test | conditions | quantity | value |
| --- | --- | --- | --- | --- | --- |
| COc1ccc2oc(-c3ccc4nc(N)oc4c3)c/c(=N\c3ccccc3NC(=O)CCN)c2c1 | MINK1 | binding | 1 µM | remaining binding | 103% |
| C[C@]1(O)CCCN(c2nc(Nc3ccc(S(=O)(=O)N[C@H]4CC[C@H](CN5CCN(c6ccc(C7CCC(=O)NC7=O)cc6F)CC5)CC4)cc3F)ncc2C(F)(F)F)C1 (stereo partly drawn) | SLK | binding, competition with immobilised ligand | 1 µM | remaining binding | 34% |
| COc1c(Nc2cc(C(F)(F)F)cc(C(F)(F)F)c2)c(=O)c1=O | CD209 | cell-free assay, inhibitor | pH 7.4 | kinact/KI | 0.916 M⁻¹ s⁻¹ |
| C[C@]1(O)CCCN(c2nc(Nc3ccc(S(=O)(=O)N[C@H]4CC[C@H](CN5CCN(c6ccc(C7CCC(=O)NC7=O)cc6F)CC5)CC4)cc3Cl)ncc2C(F)(F)F)C1 (stereo partly drawn) | Serine/threonine-protein kinase RIO1 (RIOK1, Homo sapiens, UniProt Q9BRS2) | binding, competition with immobilised ligand | 1 µM | remaining binding | 88% |
| CCCCC1C(=O)N(c2ccccc2)N(c2ccccc2)C1=O | SLC22A11 | transporter uptake, inhibitor | 25 µM | inhibition | 82.7% |
| CCN1/C(=C/C(C)=O)Sc2ccc(F)cc21 | OPRD1 | ligand displacement, radioligand | 10 µM | inhibition | 0.37% |
| NC/C(=C\F)COc1cccc(Cn2c(=S)[nH]c(=O)c3[nH]cnc32)c1 | Diamine oxidase [copper-containing] (AOC1, Homo sapiens, UniProt P19801) | enzyme activity, inhibitor | 200 pM | inhibition | 3.14% |
| O=C(ON1C(=O)CCC1=O)c1cc(C(F)(F)F)cc(C(F)(F)F)c1 | CD209 | cell-free assay | pH 7.4 | kinact | 0.00574 s⁻¹ |
| CCCc1nc2c(C)cc(-c3nc4ccccc4n3C)cc2n1Cc1ccc(-c2ccccc2C(=O)O)cc1 | SLC22A11 | transporter uptake, inhibitor | 25 µM | inhibition | 90.2% |
| Cc1cc(O)c(-c2ccc([C@@H](C)CN(C)C)cc2)c2c1[nH]c(=O)c1sccc12 | Serine/threonine-protein kinase Nek8 (NEK8, Homo sapiens, UniProt Q86SG6) | enzyme activity, inhibitor | 0.1 µM | inhibition | 4.95% |
| CCCCC1=NC2(CCCC2)C(=O)N1Cc1ccc(-c2ccccc2-c2nnn[nH]2)cc1 | SLC22A11 | transporter uptake, inhibitor | 25 µM | inhibition | 50 to 90% |
| CCCCC(=O)Nc1ccc(-c2ccc3ncn(CCC)c(=O)c3c2)cn1 | MINK1 | binding, competition with immobilised ligand | 0.5 µM | remaining binding | 99% |
| Cc1cc(S(=O)(=O)N[C@H]2CC[C@H](CN3CCN(c4ccc(C5CCC(=O)NC5=O)cc4F)CC3)CC2)ccc1Nc1ncc(C(F)(F)F)c(N2CCC[C@](C)(O)C2)n1 (stereo partly drawn) | SLK | binding, competition with immobilised ligand | 1 µM | remaining binding | 55% |
| Cc1cc(F)cc2c(CCC(=O)N[C@@H]3C(=O)NC[C@H]3O)c(-c3ccc(F)cc3)[nH]c12 | OPRD1 | cell-free assay | 10 µM | inhibition | 1% |
| O=C(N/N=C/c1ccc([N+](=O)[O-])o1)c1cc([N+](=O)[O-])cc([N+](=O)[O-])c1O | SLC22A11 | transporter uptake, inhibitor | 25 µM | inhibition | 78.3% |
| C1=C/COCc2cc(ccc2OCCN2CCCC2)Nc2nccc(n2)-c2cccc(c2)COC/1 | Tyrosine-protein kinase ABL1 (ABL1, Homo sapiens, UniProt P00519, T315I) | binding | 0.1 µM | remaining binding | 13% |
| C#Cc1cc(-c2cc(Nc3nc(N[C@@H](C)c4ccc(F)cn4)ncc3Cl)n[nH]2)ccc1C=O | MINK1 | enzyme activity, inhibitor | 0.2 µM | inhibition | 55.9% |
| CC(C)=CCCC1(C)C=Cc2c(O)c3c(c(CC=C(C)C)c2O1)OC12C(=CCCC1C(C)(C)O[C@@]2(C/C=C(\C)C(=O)O)C(=O)O)C3=O (stereo partly drawn) | SLC22A11 | transporter uptake, inhibitor | 25 µM | inhibition | 87.8% |
